These results are taken from ChEMBL document CHEMBL1811853, “Design and evaluation of 3-aminopyrazolopyridinone kinase inhibitors inspired by the natural product indirubin” (Bioorg Med Chem, 2011).

Data set [1] has as its target Proto-oncogene tyrosine-protein kinase Src (Homo sapiens, UniProt P12931). In words: Inhibition of SRC by microfluidic mobility shift assay. In short, it runs like this: (§1)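 IC50 determined in the mobility shift format: a fluorescently tagged peptide substrate appropriate to each kinase, ATP at its apparent Km for each protein, and electrophoretic separation of phospho and unphosphorylated peptide. Percent conversion is the ratio of the phosphopeptide peak area to the total peak area. Controls were no inhibitor and no ATP.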

For data set [2], the target named is MAP kinase-activated protein kinase 2 (Homo sapiens, UniProt P49137). In words: Inhibition of MAPKAPK2 by microfluidic mobility shift assay. In short, it runs like this:
as §1

The target of data set [3] is T1, MAP kinase-activated protein kinase 5 (Homo sapiens) (UniProt Q8IW41).
T1 sequence (whole entry): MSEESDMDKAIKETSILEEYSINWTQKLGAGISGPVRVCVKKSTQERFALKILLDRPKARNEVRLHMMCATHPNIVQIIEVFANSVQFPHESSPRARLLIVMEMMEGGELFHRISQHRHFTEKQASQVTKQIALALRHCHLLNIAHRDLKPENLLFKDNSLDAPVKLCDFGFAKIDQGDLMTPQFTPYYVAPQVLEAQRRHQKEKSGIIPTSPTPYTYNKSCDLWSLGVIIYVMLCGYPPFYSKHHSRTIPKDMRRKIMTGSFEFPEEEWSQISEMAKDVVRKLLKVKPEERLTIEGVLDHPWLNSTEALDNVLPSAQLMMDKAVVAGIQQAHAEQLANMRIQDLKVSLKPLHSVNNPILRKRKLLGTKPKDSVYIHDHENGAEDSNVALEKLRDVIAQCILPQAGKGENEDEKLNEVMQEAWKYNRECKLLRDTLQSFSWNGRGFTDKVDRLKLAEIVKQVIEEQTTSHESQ
The experiment in a line: Inhibition of PRAK1 at 30 uM by microfluidic mobility shift assay. The gist of the method: (§2)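 Single-concentration screen, singlicate, 30 uM final (diluted from 1 mM DMSO solutions), fluorescently tagged peptide substrate appropriate to each kinase, ATP at apparent Km for each protein. Phosphorylated and unphosphorylated peptides separated electrophoretically; conversion is the phosphorylated peak area over the sum of both peaks. No-inhibitor and no-ATP controls; H89 reference on each plate.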

The target in data set [4] is Tyrosine-protein kinase Lyn (Homo sapiens, UniProt P07948). The experiment in a line: Inhibition of LYN by microfluidic mobility shift assay. In short, it runs like this:
as §1

In a further data set the target is Aurora kinase A (Homo sapiens, UniProt O14965). The experiment in a line: Inhibition of AurA by microfluidic mobility shift assay. The gist of the method: as §1
Aurora kinase A, sequence (O14965 whole entry): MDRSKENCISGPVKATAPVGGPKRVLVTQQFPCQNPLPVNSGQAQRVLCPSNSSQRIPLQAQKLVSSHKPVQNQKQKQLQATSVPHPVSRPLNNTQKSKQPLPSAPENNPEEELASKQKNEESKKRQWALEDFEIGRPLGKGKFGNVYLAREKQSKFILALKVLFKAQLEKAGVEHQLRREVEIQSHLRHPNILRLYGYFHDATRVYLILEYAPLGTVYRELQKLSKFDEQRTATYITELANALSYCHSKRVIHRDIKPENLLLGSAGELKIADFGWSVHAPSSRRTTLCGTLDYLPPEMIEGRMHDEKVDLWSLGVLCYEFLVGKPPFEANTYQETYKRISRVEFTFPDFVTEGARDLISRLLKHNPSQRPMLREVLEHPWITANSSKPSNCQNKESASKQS
Data set [5] addresses Tyrosine-protein kinase Lck (Homo sapiens, UniProt P06239). The experiment in a line: Inhibition of LCK by microfluidic mobility shift assay. In short, it runs like this:
as §1

Data set [6] has as its target Serine/threonine-protein kinase Chk1 (Homo sapiens, UniProt O14757). The experiment in a line: Inhibition of CHK1 by microfluidic mobility shift assay. In short, it runs like this: as §1
Data set [7] can be described thus: Aqueous solubility of the compound by HPLC analysis. It counts as physicochemical. Particulars: water. The gist of the method: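 Solubility determined by HPLC measurement of the concentration in saturated aqueous solutions of the compounds.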
The target of data set [8] is Casein kinase I isoform delta (Homo sapiens, UniProt P48730). In words: Inhibition of CK1delta by microfluidic mobility shift assay. The gist of the method: as §1
Casein kinase I isoform delta, sequence (P48730 whole entry, canonical isoform): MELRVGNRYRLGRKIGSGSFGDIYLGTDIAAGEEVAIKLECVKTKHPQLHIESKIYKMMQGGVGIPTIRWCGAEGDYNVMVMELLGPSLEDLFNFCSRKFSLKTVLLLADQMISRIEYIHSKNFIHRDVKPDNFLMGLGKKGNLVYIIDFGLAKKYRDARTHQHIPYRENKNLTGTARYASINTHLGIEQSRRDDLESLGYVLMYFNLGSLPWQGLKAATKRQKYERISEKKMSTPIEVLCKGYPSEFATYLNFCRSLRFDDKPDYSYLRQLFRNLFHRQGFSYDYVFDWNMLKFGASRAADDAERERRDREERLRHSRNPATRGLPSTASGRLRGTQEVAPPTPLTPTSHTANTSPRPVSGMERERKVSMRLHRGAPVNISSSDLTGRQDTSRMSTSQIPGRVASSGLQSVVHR
Data set [9] has as its target T2, Serine/threonine-protein kinase D2 (Homo sapiens) (UniProt Q9BZL6).
T2 sequence (whole entry): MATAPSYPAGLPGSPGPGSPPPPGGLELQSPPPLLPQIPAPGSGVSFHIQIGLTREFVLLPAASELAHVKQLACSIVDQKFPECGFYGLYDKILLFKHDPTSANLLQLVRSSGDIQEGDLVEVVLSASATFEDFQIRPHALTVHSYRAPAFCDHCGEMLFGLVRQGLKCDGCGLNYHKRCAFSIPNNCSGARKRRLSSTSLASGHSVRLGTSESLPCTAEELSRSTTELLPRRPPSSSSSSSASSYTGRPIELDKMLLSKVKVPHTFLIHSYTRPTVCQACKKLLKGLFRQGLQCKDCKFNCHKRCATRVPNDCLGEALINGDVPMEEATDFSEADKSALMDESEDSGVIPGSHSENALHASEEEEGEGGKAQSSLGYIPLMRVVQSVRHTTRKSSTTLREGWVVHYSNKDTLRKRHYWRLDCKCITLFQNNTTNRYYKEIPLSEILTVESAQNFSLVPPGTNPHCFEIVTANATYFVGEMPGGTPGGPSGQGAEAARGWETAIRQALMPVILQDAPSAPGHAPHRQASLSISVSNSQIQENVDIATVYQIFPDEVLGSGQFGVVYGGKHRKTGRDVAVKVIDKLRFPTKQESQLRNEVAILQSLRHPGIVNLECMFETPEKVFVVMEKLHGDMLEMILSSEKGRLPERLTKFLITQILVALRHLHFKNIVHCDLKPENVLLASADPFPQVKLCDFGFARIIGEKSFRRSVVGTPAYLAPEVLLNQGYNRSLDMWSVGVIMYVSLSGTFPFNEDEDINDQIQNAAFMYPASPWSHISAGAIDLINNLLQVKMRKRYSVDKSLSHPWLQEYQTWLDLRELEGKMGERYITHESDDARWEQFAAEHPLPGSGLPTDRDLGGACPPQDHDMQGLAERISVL
In words: Inhibition of PKD2 at 30 uM by microfluidic mobility shift assay. In short, it runs like this:
as §2

Data set [10] deals with Tyrosine-protein kinase ABL1 (Homo sapiens, UniProt P00519). The experiment in a line: Inhibition of ABL by microfluidic mobility shift assay. In short, it runs like this: as §1
Tyrosine-protein kinase ABL1, sequence (P00519 whole entry): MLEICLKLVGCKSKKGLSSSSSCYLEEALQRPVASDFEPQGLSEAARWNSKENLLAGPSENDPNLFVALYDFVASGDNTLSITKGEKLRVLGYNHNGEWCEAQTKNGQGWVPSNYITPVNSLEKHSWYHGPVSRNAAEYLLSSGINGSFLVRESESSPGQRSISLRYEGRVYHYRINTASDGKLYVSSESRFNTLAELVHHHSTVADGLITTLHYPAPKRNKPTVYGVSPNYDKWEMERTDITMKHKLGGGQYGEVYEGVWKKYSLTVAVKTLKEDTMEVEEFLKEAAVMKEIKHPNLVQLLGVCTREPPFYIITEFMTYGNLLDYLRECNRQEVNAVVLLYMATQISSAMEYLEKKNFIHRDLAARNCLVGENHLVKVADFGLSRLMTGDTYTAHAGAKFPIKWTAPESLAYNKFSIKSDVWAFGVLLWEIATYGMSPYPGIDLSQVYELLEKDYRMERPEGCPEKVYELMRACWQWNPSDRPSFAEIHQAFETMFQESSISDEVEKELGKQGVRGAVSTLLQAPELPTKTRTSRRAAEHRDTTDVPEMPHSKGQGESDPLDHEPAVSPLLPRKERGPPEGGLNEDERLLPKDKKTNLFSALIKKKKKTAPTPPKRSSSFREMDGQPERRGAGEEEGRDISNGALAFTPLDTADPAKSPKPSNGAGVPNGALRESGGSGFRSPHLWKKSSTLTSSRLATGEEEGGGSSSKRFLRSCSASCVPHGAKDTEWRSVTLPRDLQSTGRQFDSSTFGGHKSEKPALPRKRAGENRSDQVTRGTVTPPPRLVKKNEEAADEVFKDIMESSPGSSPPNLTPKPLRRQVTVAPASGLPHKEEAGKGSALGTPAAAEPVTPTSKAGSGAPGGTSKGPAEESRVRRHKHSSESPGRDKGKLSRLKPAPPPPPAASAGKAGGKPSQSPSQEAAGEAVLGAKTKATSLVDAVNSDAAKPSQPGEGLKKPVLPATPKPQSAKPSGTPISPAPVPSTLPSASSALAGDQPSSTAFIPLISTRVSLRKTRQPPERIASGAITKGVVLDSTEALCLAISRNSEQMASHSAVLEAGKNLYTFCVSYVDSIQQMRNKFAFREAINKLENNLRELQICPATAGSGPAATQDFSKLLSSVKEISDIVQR
Data set [11] deals with Serine/threonine-protein kinase Chk2 (Homo sapiens, UniProt O96017). In words: Inhibition of CHK2 by microfluidic mobility shift assay. In short, it runs like this:
as §1

The target of data set [12] is Tyrosine-protein kinase Fyn (Homo sapiens, UniProt P06241). In words: Inhibition of FYN by microfluidic mobility shift assay. The gist of the method: as §1
Data set [13] addresses T3, Serine/threonine-protein kinase Chk1 (Homo sapiens) (UniProt O14757).
T3 sequence (whole entry): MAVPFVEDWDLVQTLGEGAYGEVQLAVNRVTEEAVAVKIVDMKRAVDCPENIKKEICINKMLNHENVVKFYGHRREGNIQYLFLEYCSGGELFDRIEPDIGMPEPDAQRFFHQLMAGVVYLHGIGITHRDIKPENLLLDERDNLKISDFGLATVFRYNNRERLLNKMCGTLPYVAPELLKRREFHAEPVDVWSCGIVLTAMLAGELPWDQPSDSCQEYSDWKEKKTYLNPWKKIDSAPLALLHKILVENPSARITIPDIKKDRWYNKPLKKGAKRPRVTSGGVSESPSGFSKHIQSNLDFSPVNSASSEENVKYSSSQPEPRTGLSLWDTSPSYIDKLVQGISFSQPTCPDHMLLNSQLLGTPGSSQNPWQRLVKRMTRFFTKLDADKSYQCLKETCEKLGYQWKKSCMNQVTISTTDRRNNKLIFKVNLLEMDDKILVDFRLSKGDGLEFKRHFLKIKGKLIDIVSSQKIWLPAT
In words: Inhibition of CHK1 at 30 uM by microfluidic mobility shift assay. In short, it runs like this:
as §2

The target in data set [14] is Insulin receptor (Homo sapiens) (UniProt P06213). In words: Inhibition of INSR at 30 uM by microfluidic mobility shift assay. In short, it runs like this:
as §2

A short description of data set [15]: Inhibition of PKA by microfluidic mobility shift assay. The gist of the method:
as §1

For a further data set, the system named is MCF7. In words: Growth inhibition of human MCF7 cells. It counts as functional.

By IC50 is commonly meant the concentration at which inhibition is half-maximal. As a reminder, the inhibition is the change of the read-out against control, counted positive when it falls. By solubility is commonly meant the concentration that dissolves in the medium under given conditions. Low readings indicate a poorly soluble substance, high ones a readily soluble substance. As a reminder, the GI50 is the concentration that inhibits growth by half. A high value points to less potent growth inhibition.

≈ marks a conversion by molar mass, not a printed value.

Insulin receptor (Homo sapiens), sequence (P06213 28-758 limits assumed): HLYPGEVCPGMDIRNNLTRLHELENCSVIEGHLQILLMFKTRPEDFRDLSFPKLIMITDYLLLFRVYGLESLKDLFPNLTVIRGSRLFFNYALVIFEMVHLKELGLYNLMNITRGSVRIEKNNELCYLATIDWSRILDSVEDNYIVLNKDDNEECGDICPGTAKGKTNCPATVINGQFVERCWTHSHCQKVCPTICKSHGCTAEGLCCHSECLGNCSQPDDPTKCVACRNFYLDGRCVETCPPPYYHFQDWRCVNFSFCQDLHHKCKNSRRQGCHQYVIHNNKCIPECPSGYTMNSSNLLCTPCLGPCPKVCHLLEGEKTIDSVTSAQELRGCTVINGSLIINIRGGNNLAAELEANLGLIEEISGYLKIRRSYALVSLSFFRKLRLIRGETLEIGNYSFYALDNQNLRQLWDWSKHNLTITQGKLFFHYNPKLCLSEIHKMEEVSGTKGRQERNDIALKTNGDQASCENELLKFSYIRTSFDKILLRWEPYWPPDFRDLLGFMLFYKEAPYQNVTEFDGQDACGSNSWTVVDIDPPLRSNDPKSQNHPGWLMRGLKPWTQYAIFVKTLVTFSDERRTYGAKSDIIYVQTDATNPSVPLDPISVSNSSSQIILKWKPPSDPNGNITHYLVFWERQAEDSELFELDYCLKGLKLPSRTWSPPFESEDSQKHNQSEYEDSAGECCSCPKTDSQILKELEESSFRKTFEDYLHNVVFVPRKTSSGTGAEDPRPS
Insulin receptor (Homo sapiens), sequence (P06213 763-1382 limits assumed): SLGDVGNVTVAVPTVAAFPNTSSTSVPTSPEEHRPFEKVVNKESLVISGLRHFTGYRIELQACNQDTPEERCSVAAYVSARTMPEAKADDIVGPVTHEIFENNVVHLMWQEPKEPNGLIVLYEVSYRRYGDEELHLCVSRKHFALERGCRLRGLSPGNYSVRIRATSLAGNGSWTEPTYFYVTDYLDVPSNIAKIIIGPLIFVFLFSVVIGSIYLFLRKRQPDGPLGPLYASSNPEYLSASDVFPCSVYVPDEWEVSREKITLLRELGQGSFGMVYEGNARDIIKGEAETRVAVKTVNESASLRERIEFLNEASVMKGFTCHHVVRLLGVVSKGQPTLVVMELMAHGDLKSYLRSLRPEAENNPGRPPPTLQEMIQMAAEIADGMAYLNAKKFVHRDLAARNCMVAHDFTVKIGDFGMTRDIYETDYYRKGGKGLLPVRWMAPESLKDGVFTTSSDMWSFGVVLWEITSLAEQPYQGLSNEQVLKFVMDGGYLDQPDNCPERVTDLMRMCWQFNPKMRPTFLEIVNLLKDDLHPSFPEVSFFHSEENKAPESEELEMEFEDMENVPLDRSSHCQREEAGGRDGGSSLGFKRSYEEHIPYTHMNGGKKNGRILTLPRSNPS
Proto-oncogene tyrosine-protein kinase Src, sequence (P12931 2-536 limits assumed): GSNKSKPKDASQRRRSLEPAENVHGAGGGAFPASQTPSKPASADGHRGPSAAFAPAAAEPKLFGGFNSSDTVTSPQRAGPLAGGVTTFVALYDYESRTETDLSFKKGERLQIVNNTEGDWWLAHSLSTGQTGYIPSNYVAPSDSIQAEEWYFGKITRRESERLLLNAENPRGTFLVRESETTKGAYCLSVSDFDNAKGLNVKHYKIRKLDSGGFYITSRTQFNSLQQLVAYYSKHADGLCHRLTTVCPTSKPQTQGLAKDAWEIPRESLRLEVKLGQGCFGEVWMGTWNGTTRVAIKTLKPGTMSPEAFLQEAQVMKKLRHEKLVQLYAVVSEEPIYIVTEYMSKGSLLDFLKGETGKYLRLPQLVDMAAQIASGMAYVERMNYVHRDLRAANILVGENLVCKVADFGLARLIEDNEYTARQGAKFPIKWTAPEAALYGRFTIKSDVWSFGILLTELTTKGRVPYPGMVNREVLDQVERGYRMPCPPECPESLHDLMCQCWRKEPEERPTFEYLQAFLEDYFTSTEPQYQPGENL
Tyrosine-protein kinase Lck, sequence (P06239 whole entry): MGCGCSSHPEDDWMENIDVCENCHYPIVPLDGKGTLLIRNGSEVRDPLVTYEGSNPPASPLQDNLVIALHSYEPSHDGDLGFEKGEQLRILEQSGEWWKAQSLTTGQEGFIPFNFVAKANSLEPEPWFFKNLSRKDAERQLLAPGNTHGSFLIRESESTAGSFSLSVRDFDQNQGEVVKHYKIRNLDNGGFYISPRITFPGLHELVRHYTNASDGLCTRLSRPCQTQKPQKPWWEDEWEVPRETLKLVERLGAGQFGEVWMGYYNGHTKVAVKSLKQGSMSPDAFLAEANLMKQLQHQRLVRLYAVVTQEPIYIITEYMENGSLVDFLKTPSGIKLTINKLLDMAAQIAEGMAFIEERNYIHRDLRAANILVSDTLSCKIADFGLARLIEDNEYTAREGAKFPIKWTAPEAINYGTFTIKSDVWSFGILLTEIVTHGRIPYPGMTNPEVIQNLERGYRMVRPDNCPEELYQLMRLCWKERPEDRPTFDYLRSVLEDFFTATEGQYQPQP
Tyrosine-protein kinase Lyn, sequence (P07948 whole entry): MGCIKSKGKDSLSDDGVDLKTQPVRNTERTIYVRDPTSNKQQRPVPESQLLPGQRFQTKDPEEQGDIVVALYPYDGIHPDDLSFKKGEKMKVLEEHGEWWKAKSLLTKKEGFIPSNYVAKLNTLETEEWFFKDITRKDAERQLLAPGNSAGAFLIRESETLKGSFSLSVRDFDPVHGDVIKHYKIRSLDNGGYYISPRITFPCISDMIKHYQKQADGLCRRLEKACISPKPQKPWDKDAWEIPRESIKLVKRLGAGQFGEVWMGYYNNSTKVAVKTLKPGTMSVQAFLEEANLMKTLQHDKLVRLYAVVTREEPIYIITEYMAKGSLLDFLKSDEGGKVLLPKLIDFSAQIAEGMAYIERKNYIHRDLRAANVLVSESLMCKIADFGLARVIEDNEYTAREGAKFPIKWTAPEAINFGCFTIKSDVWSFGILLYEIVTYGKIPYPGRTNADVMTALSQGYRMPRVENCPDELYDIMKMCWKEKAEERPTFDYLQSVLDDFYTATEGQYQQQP

Consider `CN1CCN(c2ccc(-c3cc4c(c(N)nn4C)c(=O)[nH]3)cc2)CC1`, for which the IC50 in [1] is 7.7 µM; in data set [2] it was 35 µM; in data set [4], 14 µM; at Aurora kinase A it was 33 µM; in data set [5], 18 µM; in [6], 24 µM. The IC50 is 39 µM in data set [8]; 7.8 µM in data set [10]; 34 µM in [11]; 17 µM in [12]; 5.2 µM in data set [15]. Also, the inhibition in data set [3] was 26%; in data set [9], 34%; in [13], 67%; in data set [14], 9%. The amount in solution in data set [7] (solubility) came to 55 µg/mL (≈ 163 µM).

As to `CC(=O)Nc1nn(C)c2cc(-c3ccccc3)[nH]c(=O)c12`, the inhibition in data set [3] worked out at 3%; in data set [9] it was 9%; in data set [13], 4%; in [14], 5%. Also, in [7], the solubility is 79 µg/mL (≈ 280 µM).

On to `Cc1cc2c(c(NC(=O)Nc3ccccc3)nn2C)c(=O)[nH]1`, for which the inhibition was 4% in data set [3], -4% in data set [9], 5% in [13] and -5% in data set [14]. In addition, the solubility in data set [7] was below 1 µg/mL.

`Nc1c2c(=O)[nH]c(-c3ccccn3)cc2nn1-c1ccccc1`: the inhibition in [3] amounted to 2%; in data set [9] it was 15%; in data set [13] it was 7%; in data set [14], 4%. Growth in the data set on MCF7 was halved (GI50) at 0.21 µM.

For the compound `Cn1nc(N)c2c(=O)[nH]c(-c3ccccc3)cc21`, the inhibition came out at 11% in data set [3], 14% in data set [9], 25% in data set [13] and 2% in [14]. For the same compound, the solubility in data set [7] is 76 µg/mL (≈ 316 µM).
